# pIC50: −log10 of the molar value.
# How the values were obtained:
# Format in all cases: cell-based
# [1] = system: Plasmodium falciparum (NF54 strain); experiment: in vitro antiplasmodial activity, chloroquine-sensitive NF54 strain; settings: NF54, read-out: IC50 P. falciparum (NF54 strain)
# In short: (§1)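 Test compounds were run in vitro in parallel against P. falciparum NF54 and K1, T. cruzi Tulahuen C4 amastigotes, T. b. rhodesiense STIB 900 trypomastigotes, L. donovani MHOM-ET-67/L82 amastigotes and rat L6 skeletal myoblasts. Each IC50 is the mean of two independent assays, with individual values within a factor of 2. Selectivity index = L6 IC50 ÷ P. falciparum IC50 for the respective strain.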
# [2] = system: Leishmania donovani (MHOM-ET-67/L82, amastigotes); experiment: in vitro activity against Leishmania donovani; settings: read-out: IC50 L. donovani
# In short: as §1
# [3] = system: Trypanosoma brucei rhodesiense (STIB 900 strain, trypomastigotes); experiment: in vitro activity against Trypanosoma brucei rhodesiense; settings: RHODESIENSE|STIB900, read-out: IC50 T. brucei rhodesiense
# In short: as §1
# [4] = cytotoxicity against mammalian host cells; settings: rat, rat skeletal myoblast L6 cells
# In short: as §1
smiles,measurement,setting,value
C[C@@H]1CC[C@H]2[C@@H](C)C(=O)O[C@@H]3O[C@@]4(C)CC[C@@H]1[C@]32OO4 [Artemisinin],pIC50,[1],7.68
CCCCCCCCCCCCCCCCOP(=O)([O-])OCC[N+](C)(C)C [Miltefosine],pIC50,[2],5.97
Nc1nc(N)nc(Nc2ccc([As]3SCC(CO)S3)cc2)n1 (stereo not shown) [Melarsoprol],pIC50,[3],7.52
COc1cc([C@@H]2c3cc4c(cc3[C@H](O)[C@H]3COC(=O)[C@H]23)OCO4)cc(OC)c1OC [Podophyllotoxin],pIC50,[4],8.02
